Drawing on ChEMBL document CHEMBL1124196, “Etodolac, a novel antiinflammatory agent. The syntheses and biological evaluation of its metabolites” (J Med Chem, 1988), this text covers IC50 and inhibition in vivo for 7 compounds.

A short description of experiment [1]: Evaluated in vitro for its ability to inhibit prostaglandin E2 production in cultured chondrocyte cells at 25 mg/kg dose. The class given is functional, organism-based. Particulars: Rattus norvegicus.
Experiment [2] relates to Rattus norvegicus. The experiment is described as follows: Evaluated for the inhibition of adjuvant-induced hind paw edema in rats at 25 mg/kg dose. In kind it is functional. Put shortly:
(§1)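 Male Sprague-Dawley rats (180-200 g), groups of 10; 0.1 mL Freund's complete adjuvant (0.5 mg killed, dried Mycobacterium butyricum in mineral oil) intradermally into left hindpaw. Compound or vehicle (0.5% Tween 80 in water) by gastric lavage just before FCA (day 0) and at 24 and 48 h. Paw volume by plethysmometer before FCA and on day 3; % inhibition of mean edema versus control.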

For experiment [3], the system named is Rattus norvegicus. As to the kind of experiment: Evaluated for the inhibition of adjuvant-induced hind paw edema in rats at 12 mg/kg dose. In kind it is functional. The gist of the method:
as §1

A short description of experiment [4]: Evaluated in vitro for its ability to inhibit prostaglandin E2 production in cultured chondrocyte cells at 12 mg/kg dose. The class given is functional, organism-based. Particulars: Rattus norvegicus.

`CCc1cccc2c3c([nH]c12)C(CC)(CC(=O)O)OCC3=O` (stereo not drawn) registered an IC50 in experiment [1] of 0.185 µM. Further, in the experiment on Rattus norvegicus [2], the inhibition in vivo at 25 mg/kg is 21%.

On to `CCc1cccc2c3c(n(C)c12)C(CC)(CC(=O)O)OCC3` (stereo not drawn), for which, in experiment [1], the IC50 was found to be 25 µM. Moreover, the inhibition in vivo at 25 mg/kg with Rattus norvegicus [2] worked out at 11%.

The compound `CCc1cccc2c3c([nH]c12)C(CC)(CC(=O)O)OCC3NC(N)=O` (stereo not drawn) [4-UREIDOETODOLAC] displayed an IC50 in experiment [1] greater than 100 µM.

For `CCc1cc(O)cc2c3c([nH]c12)C(CC)(CC(=O)O)OCC3` (stereo not drawn) [6-HYDROXYETODOLAC], the IC50 in experiment [1] was determined as 6.5 µM. The inhibition in vivo at 25 mg/kg in the experiment on Rattus norvegicus [2] worked out at 10%.

In the case of `CCc1c(O)ccc2c3c([nH]c12)C(CC)(CC(=O)O)OCC3` (stereo not drawn) [7-HYDROXYETODOLAC], the inhibition in vivo at 12 mg/kg with Rattus norvegicus [3] amounted to 8%. Moreover, half-maximal inhibition in experiment [4] (IC50) was put at 50 µM.

Compound `CCC1(CC(=O)O)OCCc2c1[nH]c1c(C(C)O)cccc21` (stereo not drawn) [8-(1-HYDROXYETHYL)ETODOLAC] came in with an IC50 in experiment [1] of 2 µM. The inhibition in vivo at 25 mg/kg in the experiment on Rattus norvegicus [2] was determined as 14%.

In turn, `CCc1cccc2c3c([nH]c12)C(CC)(CC(=O)O)OCC3` (stereo not drawn) [ETODOLAC] yielded an IC50 in experiment [1] of 0.025 µM. The inhibition in vivo at 25 mg/kg in the experiment with Rattus norvegicus [2] came to 65%.
